Experimental data of several laboratories.
Target: cGMP-dependent protein kinase 1 (PRKG1, Homo sapiens, UniProt Q13976)
Sequence (Q13976 1-671, as in one of the studies): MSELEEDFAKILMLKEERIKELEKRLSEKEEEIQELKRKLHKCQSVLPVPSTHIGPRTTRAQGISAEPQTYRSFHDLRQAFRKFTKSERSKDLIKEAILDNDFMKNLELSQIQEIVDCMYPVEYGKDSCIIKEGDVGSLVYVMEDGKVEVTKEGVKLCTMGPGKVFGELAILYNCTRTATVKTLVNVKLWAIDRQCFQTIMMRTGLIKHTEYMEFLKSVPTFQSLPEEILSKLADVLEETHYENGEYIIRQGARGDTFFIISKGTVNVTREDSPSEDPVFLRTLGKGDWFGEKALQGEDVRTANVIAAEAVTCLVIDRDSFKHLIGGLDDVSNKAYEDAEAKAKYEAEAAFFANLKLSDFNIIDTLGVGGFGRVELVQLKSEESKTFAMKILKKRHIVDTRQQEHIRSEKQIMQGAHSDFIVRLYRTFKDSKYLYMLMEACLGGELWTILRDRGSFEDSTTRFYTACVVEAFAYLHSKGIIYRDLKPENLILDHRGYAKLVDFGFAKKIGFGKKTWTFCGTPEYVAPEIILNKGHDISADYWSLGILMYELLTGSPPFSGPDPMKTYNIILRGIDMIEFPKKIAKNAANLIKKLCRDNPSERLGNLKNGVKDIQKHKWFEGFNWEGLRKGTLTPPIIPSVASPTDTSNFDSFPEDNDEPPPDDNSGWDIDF

Cc1c(C(=O)O)cc(-c2ccc(C3CCNCC3)cc2)c2ccc(-c3ccc(C(F)(F)F)cc3)cc12
remaining binding (binding; competition with immobilised ligand; 1 µM): 97%

COc1ccnn2ncc(-c3ccnc(N(C)C)n3)c12
remaining binding (binding; 1 µM): 100%

CC1=C(C#N)[C@@H](c2ccc3[nH]nc(C)c3c2)C(C#N)=C(c2ccc(Cl)cc2)N1
remaining binding (cell-free assay; competition with immobilised ligand; 1 µM): 86.9%

COc1ncc2cc3ccccc3nc2c1C#N
remaining binding (cell-free assay; competition with immobilised ligand; 5 µM): 100%

O=C(N[C@H]1CCCCC/C=C\C2C[C@@]2(C(=O)O)NC(=O)[C@@H]2C[C@@H](Oc3ccncc3)CN2C1=O)OC1CCCC1 (stereo partly drawn)
remaining binding (binding; competition with immobilised ligand; 1 µM): 100%

O=C(NCC1CCOCC1)c1n[nH]cc1NC(=O)c1c(F)cccc1F
remaining binding (binding; competition with immobilised ligand; 1 µM): 100%

c1cnn2ncc(-c3ccnc(N4CCC45COC5)n3)c2c1
remaining binding (binding; 1 µM): 89%

C[C@@H](c1ccc(-n2cnc3c(N)ncnc32)cc1)N1CCc2nn(C)c(Cc3ccccc3)c2C1=O
remaining binding (binding; competition with immobilised ligand; 0.1 µM): 82%

C[C@H]1CCN(c2nccc(-c3cnn4ncccc34)n2)C1
remaining binding (binding; 1 µM): 98%

CCCOc1ccc([C@H]2[C@H](C(=O)O)[C@@H](c3ccc4c(c3)OCO4)CN2CC(=O)Nc2c(CC)cccc2CC)cc1
remaining binding (cell-free assay; competition with immobilised ligand; 1 µM): 88%

N[C@@H]1CCN(c2nccc(-c3cnn4ncccc34)n2)C1
remaining binding (binding; 1 µM): 100%

Cc1c[nH]c2nccc(Oc3c(F)cc(Nc4cc(Cl)nc(N)n4)cc3F)c12
remaining binding (cell-free assay; competition with immobilised ligand; 0.1 µM): 49%

O=C(NCCCN1CCOCC1)c1ccc(Nc2nccc(-c3cc4ccccc4s3)n2)cc1
remaining binding (binding; competition with immobilised ligand; 1 µM): 99%

C=CC(=O)N1CCC(C(=O)NCC(=O)N2CCN(c3nc(-c4cnc(N)nc4C(F)F)nc(N4CCOCC4)n3)CC2)CC1
remaining binding (binding; competition with immobilised ligand; 1 µM): 87%

CN(C)c1nccc(-c2cnc3ncccn23)n1
remaining binding (binding; 1 µM): 81%

O=C(NCCCN1CCOCC1)c1ccc(Nc2ncc(Cl)c(-c3ccc(Cl)s3)n2)cc1
remaining binding (binding; competition with immobilised ligand; 1 µM): 100%

C[C@@]1(Cc2ccc(C#N)cc2)C(=O)N(c2cc(Cl)cc(Cl)c2)c2ncc(C(=O)NC3(c4nc(C5CCC5)no4)CC3)n21
remaining binding (cell-free assay; competition with immobilised ligand; 1 µM): 100%

COc1cnc(Nc2cccc(S(N)(=O)=O)c2)nc1N1CCN(c2ccccc2)CC1
remaining binding (binding; competition with immobilised ligand; 1 µM): 100%

F[C@@H]1CCN(c2nccc(-c3cnn4ncccc34)n2)C1
remaining binding (binding; 1 µM): 90%

Cc1cnc(Nc2ccc(C(=O)N3CCC(N4CCCC4)CC3)cc2)nc1-c1cc2ccccc2s1
remaining binding (binding; competition with immobilised ligand; 1 µM): 100%

CNC(=O)[C@@H]1CC[C@@H](n2c(-c3ccc4cnccc4c3)nc3ccc(C(=O)NCc4cccc(C(N)=O)c4)cc32)C1
remaining binding (binding; competition with immobilised ligand; 1 µM): 98%
